Assay results reported in ChEMBL document CHEMBL5380783, “N-Substituted l-Iminosugars for the Treatment of Sanfilippo Type B Syndrome” (J Med Chem, 2023).
Active and inactive are the calls of the source. The rule behind the calls is not given here.

Columns and labels:
SK-N-BE(2) [1] = experiment: Upregulation of NAGLU protein expression in NAGLU-silenced human SK-NBE cell clones at 20 uM incubated for 24 hrs by western blot analysis; type: functional, cell-based
Summary of the method: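 Western blot of control SK-NBE clone and NAGLU-shRNA SK-NBE clone (RPMI, 10% FBS, puromycin 0.7 μg/mL) after 24 h at 20 μM. Lysis, Bradford assay, 50 μg per lane, nitrocellulose transfer, anti-NAGLU antibody overnight at 4 °C, HRP secondary and ECL. GAPDH re-probe for loading.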

IB3-1 [2] = experiment: Cytotoxicity against human IB3-1 cells assessed as induction of apoptosis upto 100 uM; type: toxicity, cell-based; settings: ib3-1, 100 µM
IB3-1 [3] = experiment: Antiproliferative activity against human IB3-1 cells upto 100 uM; type: toxicity, cell-based; settings: ib3-1, 100 µM
[4] = Antiproliferative activity against human CuFi cells upto 100 uM; type: toxicity, cell-based
SK-N-BE(2) [5] = experiment: Effect on heparan sulfate changes in human SK-NBE cell membrane at 20 uM incubated for 48 hrs by indirect immunofluorescence staining analysis; type: functional, cell-based
Summary of the method: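 Control and NAGLU-silenced SK-NBE clones grown on coverslips with 20 μM compound for 48 h. Fixed in 3.7% formaldehyde, permeabilized with saponin/BSA buffer, stained with anti-Lamp1 or anti-HS 10E4 for 1 h, then Alexa secondaries. Confocal imaging with 63× objective. Scored as percent cells with enlarged Lamp1 structures or membrane HS, plus mean fluorescence intensity, over 50 random cells from three experiments.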

Fibroblast [6] = experiment: Inhibition of lysosomal defects in Sanfilippo-B patient derived human fibroblast cells assessed as reduction in accumulation of enlarged LAMP1-positive lysosomal structures within the cytoplasm at 20 uM incubated for 48 hrs by LAMP1 staining based indirect immunofluorescence assay; type: functional, cell-based
Summary of the method: (§1)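 HDFa, MPS IIIA, MPS IIIB and MPS I patient fibroblasts in DMEM, 10% FBS, grown 48 h on coverslips with 20 μM compound. Double immunostained for HS (10E4) and Lamp1 with DAPI, confocal imaging. Mean fluorescence intensity expressed relative to untreated cells (d-enantiomers: percent positive cells), 50 random cells from three experiments.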

Fibroblast [7] = experiment: Effect on heparan sulfate changes in human fibroblast cells at 20 uM incubated for 48 hrs by indirect immunofluorescence staining analysis; type: functional, cell-based; summary of the method: as §1
Fibroblast [8] = experiment: Inhibition of heparan sulfate accumulation on cell membrane in Sanfilippo-A patient derived human fibroblast cells at 20 uM incubated for 48 hrs by indirect immunofluorescence staining analysis; type: functional, cell-based; summary of the method: as §1
Fibroblast [9] = experiment: Inhibition of lysosomal defects in MPS-1 patient derived human fibroblast cells assessed as reduction in accumulation of enlarged LAMP1-positive lysosomal structures within the cytoplasm at 40 uM incubated for 48 hrs by LAMP1 staining based indirect immunofluorescence assay; type: functional, cell-based
Summary of the method: (§2)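 MPS I patient fibroblasts grown on coverslips with 40 μM compound for 48 h. Immunostained for HS (10E4) and Lamp1 with DAPI, imaged by confocal microscopy. Mean fluorescence intensity expressed relative to untreated cells, 50 random cells from three independent experiments.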

Fibroblast [10] = experiment: Inhibition of heparan sulfate accumulation on cell membrane in MPS-1 patient derived human fibroblast cells at 40 uM incubated for 48 hrs by indirect immunofluorescence staining analysis; type: functional, cell-based; summary of the method: as §2
HeLa [11] = experiment: Inhibition of heparan sulfate accumulation on cell membrane in human HeLa cells at 20 uM incubated for 48 hrs by indirect immunofluorescence staining analysis; type: functional, cell-based
Summary of the method: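 HeLa cells grown 48 h with compound, then immunostained with anti-HS antibody 10E4 to gauge membrane HS.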

HeLa [12] = experiment: Cytotoxicity against human HeLa cells assessed as reduction in cell viability at 20 uM incubated for 48 hrs by trypan blue exclusion method; type: functional, cell-based
Summary of the method: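 HeLa cells seeded at 100,000 per well and grown overnight in complete RPMI. Exposed to 20 μM compound in the same medium for 48 h at 37 °C; untreated mock as control. Cells trypsinized, live cells counted by trypan blue exclusion on an automated counter. Means of three independent experiments, each in triplicate, with s.e.m.; Student's t-test, p < 0.05.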

HeLa [13] = experiment: Downregulation of EXT2 protein expression in human HeLa cells at 20 uM incubated for 24 hrs by western blot analysis; type: functional, cell-based
Fibroblast [14] = experiment: Upregulation of NAGLU protein expression in Sanfilippo-B patient derived human fibroblast cells at 20 uM incubated for 24 hrs by western blot analysis; type: functional, cell-based
Summary of the method: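 Sanfilippo B patient fibroblasts in DMEM, 10% FBS, treated 24 h with 20 μM compound. Lysates (50 μg per lane) blotted with anti-NAGLU antibody and HRP secondary with ECL detection; blots re-probed for β-actin as loading control.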

[15] = test system: Alpha-N-acetylglucosaminidase (Homo sapiens), P54802 [UNDEFINED MUTATION]; experiment: (§3) Stabilization of mutated NAGLU in Sanfilippo-B patient derived human fibroblast cells assessed as increase in NAGLU activity using 4-methylumbelliferyl-N-acetyl-alpha-D-glucosaminide as substrate at 20 uM cells pretreated for 2 hrs with substrate followed by compound addition by fluorescence based analysis relative to control; type: cell-based
Alpha-N-acetylglucosaminidase (Homo sapiens), P54802 [UNDEFINED MUTATION], sequence (P54802 whole entry, looked up, change not shown): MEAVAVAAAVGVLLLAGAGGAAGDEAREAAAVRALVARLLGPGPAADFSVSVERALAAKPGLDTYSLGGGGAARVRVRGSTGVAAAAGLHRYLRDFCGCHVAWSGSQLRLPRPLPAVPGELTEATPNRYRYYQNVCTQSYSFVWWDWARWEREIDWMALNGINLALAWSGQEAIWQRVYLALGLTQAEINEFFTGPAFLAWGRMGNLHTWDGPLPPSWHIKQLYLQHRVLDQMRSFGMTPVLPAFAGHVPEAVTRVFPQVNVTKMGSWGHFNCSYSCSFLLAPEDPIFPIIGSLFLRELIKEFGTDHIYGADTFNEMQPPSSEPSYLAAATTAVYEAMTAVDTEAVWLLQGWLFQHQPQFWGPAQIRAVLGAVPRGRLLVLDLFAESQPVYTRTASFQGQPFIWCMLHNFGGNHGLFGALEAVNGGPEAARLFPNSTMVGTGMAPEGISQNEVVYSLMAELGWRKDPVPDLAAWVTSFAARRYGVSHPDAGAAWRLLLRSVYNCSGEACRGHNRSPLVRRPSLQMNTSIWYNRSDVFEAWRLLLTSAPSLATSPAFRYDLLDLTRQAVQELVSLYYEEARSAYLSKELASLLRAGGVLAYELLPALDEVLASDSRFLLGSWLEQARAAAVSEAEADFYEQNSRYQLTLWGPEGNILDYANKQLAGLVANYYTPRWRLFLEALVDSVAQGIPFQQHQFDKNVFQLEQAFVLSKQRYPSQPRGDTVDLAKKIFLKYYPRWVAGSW
Summary of the method: (§4)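 Pellets of 5 × 10^5 MPS IIIB or HDFa fibroblasts lysed by 10 freeze–thaw cycles and clarified at 4 °C; protein by Lowry. Lysate incubated 2 h with 2 mM 4-methylumbelliferyl-N-acetyl-α-D-glucosaminide stock in 0.2 M Na-acetate pH 4.5, compound added at 20 μM. Activity normalized to protein, expressed as nmol substrate hydrolysed per h per mg.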

SK-N-BE(2) [16] = experiment: Inhibition of amyloid beta (1 to 42) accumulation in cytoplasm of NAGLU-silenced human SK-NBE cell clones at 20 uM incubated for 48 hrs by indirect immunofluorescence staining based analysis; type: functional
Summary of the method: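 NAGLU-silenced SK-NBE clone on coverslips, exposed to 20 μM compound for 48 h. Cells fixed in formaldehyde, permeabilized with saponin, stained with anti-Aβ1-42 antibody and fluorescent secondary, imaged by confocal microscopy. Cells bearing Aβ1-42-positive structures counted among 50 random cells from three independent experiments; untreated clone as comparator.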

[17] = test system: Alpha-N-acetylglucosaminidase (Homo sapiens), P54802 [UNDEFINED MUTATION]; experiment: as §3, with “analysis” for “analysis relative to control”; type: cell-based; summary of the method: as §4

| SMILES | Activity (SK-N-BE(2) [1]) | Activity (IB3-1 [2]) | Activity (IB3-1 [3]) | Activity [4] | Activity (SK-N-BE(2) [5]) | inhibition (Fibroblast [6]) | Activity (Fibroblast [7]) | inhibition (Fibroblast [8]) | inhibition (Fibroblast [9]) | inhibition (Fibroblast [10]) | inhibition (HeLa [11]) | Activity (HeLa [12]) | inhibition (HeLa [13]) | Activity (Fibroblast [14]) | fold change (FC) [15] | inhibition (SK-N-BE(2) [16]) | Activity [17] |
| --- | --- | --- | --- | --- | --- | --- | --- | --- | --- | --- | --- | --- | --- | --- | --- | --- | --- |
| CCCCN1C[C@@H](O)[C@H](O)[C@@H](O)[C@@H]1CO.Cl | inactive | Non-Toxic | Non-Toxic | Non-Toxic | inactive | Active | inactive | Active | Active | Active | Active | Active | Active | Active | 20 | Active |  |
| COCCCCCCCCCN1C[C@@H](O)[C@H](O)[C@@H](O)[C@@H]1CO.Cl | inactive | Non-Toxic | Non-Toxic | Non-Toxic | inactive | Active | inactive | Active | Active | Active | Active | Active | inactive | Active |  | Active | Active |
| Cl.OC[C@H]1[C@H](O)[C@@H](O)[C@H](O)CN1CCCCCOCC12CC3CC(CC(C3)C1)C2 | inactive | Non-Toxic | Non-Toxic | Non-Toxic | inactive | Active | inactive | Active | Active | Active | Active | Active | inactive | Active |  | Active | Active |
| Cl.OC[C@@H]1NC[C@@H](O)[C@H](O)[C@H]1O | inactive | Non-Toxic | Non-Toxic | Non-Toxic | inactive | Active | inactive | Active | Active | Active | Active | Active | Active | Active |  | Active | Active |
